How the values were obtained:
Procathepsin L [1] = molecular target: T1, Procathepsin L (Homo sapiens, UniProt P07711); experiment: Inhibition of human Cathepsin L by fluorescence assay based Cheng-Prusoff equation analysis
Outline: (§1)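 Fluorescence-based enzymatic assay against human cathepsin L, run as previously described. IC50 was measured, and Ki was then calculated from it with the Cheng-Prusoff equation.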

[2] = Lipophilicity, logD of the compound; format: physicochemical; settings: octanol/water
Procathepsin L [3] = molecular target: T1, Procathepsin L; experiment: Inhibition of human Cathepsin L; outline: as §1

T1 sequence (P07711 whole entry): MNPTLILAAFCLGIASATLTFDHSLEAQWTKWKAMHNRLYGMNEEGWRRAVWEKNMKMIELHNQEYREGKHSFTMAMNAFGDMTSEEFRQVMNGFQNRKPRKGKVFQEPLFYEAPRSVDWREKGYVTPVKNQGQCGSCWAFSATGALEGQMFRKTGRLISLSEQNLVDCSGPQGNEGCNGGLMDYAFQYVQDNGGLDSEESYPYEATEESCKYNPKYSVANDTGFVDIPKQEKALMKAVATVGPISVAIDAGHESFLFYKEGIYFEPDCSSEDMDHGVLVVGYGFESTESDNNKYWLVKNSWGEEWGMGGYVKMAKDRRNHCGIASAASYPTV

Row | Structure (SMILES) | Ki (Procathepsin L [1]) [nM] | logD [2] | Ki (Procathepsin L [3]) [nM]
1 | N#Cc1ncc(F)c(N(Cc2ccc3c(c2)OCO3)c2cccc(OCc3ccccc3)c2)n1 | > 5100 |  | 
2 | N#Cc1ncc(F)c(N(Cc2ccc3c(c2)OCO3)[C@H]2CC[C@@H](C(F)(F)F)CC2)n1 | 3500 |  | 
3 | N#Cc1ncc(F)c(N(CCC2CCOCC2)Cc2ccc3c(c2)OCO3)n1 | 2790 | 3.46 | 
4 | N#Cc1ncc(F)c(N(CCc2ccccn2)Cc2ccc3c(c2)OCO3)n1 | 3860 | 3.39 | 
5 | CC(C)[C@H]1CC[C@@H](N(Cc2ccc3c(c2)OCO3)c2nc(C#N)ncc2F)CC1 | 3020 | 2.74 | 
6 | CC(C)=CCN(Cc1ccc2c(c1)OCO2)c1nc(C#N)ncc1F | 1010 |  | 
7 | N#Cc1ncc(F)c(N(Cc2ccc3c(c2)OCO3)C2CCSCC2)n1 | 515 | 3.61 | 
8 | N#Cc1ncc(F)c(N(Cc2ccc3c(c2)OCO3)c2ccc(F)cc2)n1 | 952 | 3.49 | 
9 | N#Cc1ncc(F)c(N(Cc2ccc3c(c2)OCO3)c2ccc(OCC(F)(F)F)cc2)n1 | > 5100 |  | 
10 | Cc1cc(OCCN(Cc2ccc3c(c2)OCO3)c2nc(C#N)ncc2F)cc(C)c1Cl | 1430 | 2.32 | 
11 | N#Cc1nc(N2CCOCC2)nc(N(Cc2ccc(Cl)cc2)C2CCCCC2)n1 |  |  | 13
12 | N#Cc1ncc(F)c(N(Cc2ccc3c(c2)OCO3)c2ccc(OCC3CC3)cc2)n1 | > 5100 |  | 
13 | N#Cc1ncc(F)c(N(Cc2ccc3c(c2)OCO3)[C@H]2CC[C@H](C(F)(F)F)CC2)n1 | > 5100 |  | 
14 | CC1(N(Cc2ccc3c(c2)OCO3)c2nc(C#N)ncc2F)CC1 | > 5100 | 3.38 | 
15 | CSc1cccc(N(Cc2ccc3c(c2)OCO3)c2nc(C#N)ncc2F)c1 | 5100 |  | 
16 | CNCCc1cccc(N(Cc2ccc3c(c2)OCO3)c2nc(C#N)ncc2F)c1 | > 5100 |  | 
17 | Cc1nc2n(c(=O)c1CCN(Cc1ccc3c(c1)OCO3)c1nc(C#N)ncc1F)CCCC2 | 1750 | 2.96 | 
18 | N#Cc1ncc(F)c(N(CCc2ccsc2)Cc2ccc3c(c2)OCO3)n1 | 671 |  | 
19 | N#Cc1ncc(F)c(N(Cc2ccc3c(c2)OCO3)c2ccccc2)n1 | 1800 | 3.44 | 
20 | N#Cc1ncc(F)c(N(Cc2ccc(Cl)cc2)Cc2ccc3c(c2)OCO3)n1 | > 5100 |  | 
21 | N#Cc1ncc(F)c(N(Cc2ccc3c(c2)OCO3)c2ccc(Oc3cccnc3)cc2)n1 | 1020 |  | 
22 | N#Cc1ncc(F)c(N(Cc2ccccc2)Cc2ccc3c(c2)OCO3)n1 | > 5100 |  | 
23 | N#Cc1ncc(F)c(N(Cc2ccc3c(c2)OCO3)C2CCCCC2)n1 |  |  | 200

Next, values leading:

Row | Ki (Procathepsin L [1]) [nM] | logD [2] | Ki (Procathepsin L [3]) [nM] | Structure (SMILES)
24 | 358 |  |  | N#Cc1ncc(F)c(N(CCc2cccc(Br)c2)Cc2ccc3c(c2)OCO3)n1
25 | 25 | 3.16 |  | N#Cc1ncc(F)c(N(CCC(F)(F)F)Cc2ccc3c(c2)OCO3)n1
26 | 411 | 3.49 |  | Cc1nsc(N2CCC(N(Cc3ccc4c(c3)OCO4)c3nc(C#N)ncc3F)CC2)n1
27 | 279 |  |  | N#Cc1ncc(F)c(N(CCc2ccc(F)cc2)Cc2ccc3c(c2)OCO3)n1
28 | 123 |  |  | N#Cc1ncc(F)c(N(CCOc2ccc3ccccc3c2)Cc2ccc3c(c2)OCO3)n1
29 | 27 |  |  | N#Cc1ncc(F)c(N(CCCc2ccc(Cl)cc2)Cc2ccc3c(c2)OCO3)n1
30 | 91 |  |  | N#Cc1ncc(F)c(N(CCCc2noc(-c3ccccc3)n2)Cc2ccc3c(c2)OCO3)n1
31 | 30 |  |  | COc1cccc(CCCN(Cc2ccc3c(c2)OCO3)c2nc(C#N)ncc2F)c1
32 | 505 | 3.15 |  | N#Cc1ncc(F)c(N(CCc2ccncc2)Cc2ccc3c(c2)OCO3)n1
33 | 12 |  |  | N#Cc1ncc(F)c(N(Cc2ccc3c(c2)OCO3)CC2CCCC2)n1
34 | 77 |  |  | N#Cc1ncc(F)c(N(CCOc2ccccc2)Cc2ccc3c(c2)OCO3)n1
35 | 167 |  |  | N#Cc1ncc(F)c(N(CCOc2ccc(Cl)cc2)Cc2ccc3c(c2)OCO3)n1
36 | 77 | 3.02 |  | N#Cc1ncc(F)c(N(Cc2ccc3c(c2)OCO3)CC2CC2)n1
37 | 304 | 2.12 |  | N#Cc1cccc(CCN(Cc2ccc3c(c2)OCO3)c2nc(C#N)ncc2F)c1
38 | 217 |  |  | N#Cc1ncc(F)c(N(CCc2ccccc2)Cc2ccc3c(c2)OCO3)n1
